The list is not random: actives were taken first. Their share in the collection is about 2.8%.
SIRT5 inh: sirtuin-5 (human) deacylase inhibition; Q9NXA8; Purified SirT5, succinyl-peptide AMC, trypsin-coupled fluorescence; inhibition, % at 15 µM; actives 1.1% (n = 330,000); AID 652115; in the data active = inhibition above about 15%; inconclusive = no clear call, values can overlap the other calls
E-selectin induc: induces E-selectin expression in human endothelial cells | P16581 | HUVEC E-selectin immunofluorescence imaging; normalized: neutral wells 0, TNF-alpha wells 100 | activation, % at 7.58 µM | actives 0.37% (n = 260,000) | AID 686992;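 active = mean E-selectin-positive cell signal at least 10% of the positive control, reached in at least 60% of replicates, without over 20% cell loss; inconclusive = no rule given, readout overlaps actives, possibly toxicity-flagged; inactive = the rest, including those meeting only one limit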
Target sequence (P16581 whole entry, looked up): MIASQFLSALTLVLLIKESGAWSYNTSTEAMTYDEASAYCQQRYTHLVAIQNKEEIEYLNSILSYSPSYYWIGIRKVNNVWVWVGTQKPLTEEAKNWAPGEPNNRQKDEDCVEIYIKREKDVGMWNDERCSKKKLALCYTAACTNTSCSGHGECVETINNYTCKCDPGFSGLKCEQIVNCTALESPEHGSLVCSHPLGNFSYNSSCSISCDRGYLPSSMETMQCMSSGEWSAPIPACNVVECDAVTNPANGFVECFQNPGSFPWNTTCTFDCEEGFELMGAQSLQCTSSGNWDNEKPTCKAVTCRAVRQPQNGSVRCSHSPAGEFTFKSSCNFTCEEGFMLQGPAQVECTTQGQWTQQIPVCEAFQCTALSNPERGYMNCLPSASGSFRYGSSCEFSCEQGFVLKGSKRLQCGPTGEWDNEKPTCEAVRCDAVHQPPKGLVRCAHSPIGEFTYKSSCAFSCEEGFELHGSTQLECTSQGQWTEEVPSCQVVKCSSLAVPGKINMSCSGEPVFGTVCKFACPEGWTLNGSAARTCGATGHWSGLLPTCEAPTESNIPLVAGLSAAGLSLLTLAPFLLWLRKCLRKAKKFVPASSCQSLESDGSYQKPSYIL
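assay system = HUVEC, human umbilical vein endothelial cells | input = 3,000 HUVEC seeded per well | medium = EGM-2 growth medium on 0.1% gelatin-coated wells | dosing = one compound dose added by pin transfer | signal = immunofluorescence imaging | read-out basis = % PE-positive cells | control set = TNF-alpha, DMSO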
DENV2 CPE rescue: DENV2-induced cell death inhibition; AID 651640; CPE inhibition, % at 9.99 µM; actives 1.7% (n = 350,000); DENV2-infected cells, cytopathic effect rescue, plate reader; in the data active = CPE inhibition above about 20%, passing the limit was not always enough; inconclusive = no clear call, values can overlap the other calls; tested in BHK-21 cells;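 also: 0% = median of neutral control wells and 100% = median of positive control wells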
* marks the source's active call; other numbers are inactive results; ? = inconclusive; . = no result shown.

SMILES | SIRT5 inh | E-selectin induc | DENV2 CPE rescue
COc1cccc(C#Cc2ccc3c(c2)[C@H]2[C@H](CCN2S(=O)(=O)c2cccc(OC)c2)[C@H](CO)N3)c1 | 8 | 0 | 38*
O=C(C[C@H]1CC[C@@H]2[C@H](COC[C@H](O)CN2Cc2cccc(C(F)(F)F)c2)O1)NCc1ccc(F)cc1 | 1 | 0 | -11
O=C(C[C@H]1CC[C@H]2[C@@H](COC[C@@H](O)CN2S(=O)(=O)c2ccc(F)cc2)O1)NCc1ccc(Cl)c(Cl)c1 | 2 | 0 | -2
C[C@@H]1CCCCO[C@@H](CN(C)S(=O)(=O)c2ccc(F)cc2)[C@H](C)CN([C@@H](C)CO)C(=O)c2cc(NC(=O)CCCN(C)C)ccc2O1 | -3 | 0 | 21*
C[C@@H]1CN([C@@H](C)CO)S(=O)(=O)c2ccc(C3=CCCCC3)cc2O[C@@H]1CN(C)Cc1cccnc1 | 6 | 1 | 10
CCC(=O)Nc1ccc2c(c1)C(=O)N(C)[C@H]1CC[C@@H](CC(=O)NC3Cc4ccccc4C3)O[C@H]1CO2 | 3 | 0 | -2
CCC(=O)N1[C@@H]2c3cccc(=O)n3C[C@@H]2[C@@H](CO)[C@@H]1C(=O)NC1CCCC1 | 0 | 0 | 1
C[C@@H](C(=O)NCCc1ccccc1F)N1C(=O)N2CCc3c([nH]c4ccccc34)[C@@]2(C)C1=O | . | . | -2
COC(=O)c1ccc(CN2C(=O)[C@]3(OCCC=C[C@H]3C)c3ccccc32)cc1 | 0 | ? | -2
O=C(c1ccc2c(c1)OCO2)N1CC(=O)N2[C@H](CO)[C@@H](c3ccc(C#CC4CCCC4)cc3)[C@H]2C1 | 0 | -1 | 3
C[C@@H]1CN([C@@H](C)CO)C(=O)c2cc(NC(=O)NC3CCCCC3)ccc2O[C@@H](C)CCCCO[C@H]1CN(C)C(=O)C1CCCCC1 | 10 | . | 6
C[C@@H]1CN([C@H](C)CO)C(=O)c2cc(NS(C)(=O)=O)ccc2O[C@H]1CN(C)C(=O)Nc1ccccc1 | 2 | 69* | 4
CCC(=O)Nc1ccc2c(c1)C(=O)N(C)C[C@@H](OC)[C@H](C)CN(C(=O)CN(C)C)[C@@H](C)CO2 | . | 0 | .
CN(C)C(=O)C[C@@H]1CC[C@@H]2[C@H](COC[C@H](O)CN2CC2CCCCC2)O1 | 0 | 0 | 1
CN1[C@H](CO)[C@@H]2c3ccccc3N(C(=O)c3ccc(F)cc3)C[C@@H]21 | 0 | 0 | -10
Cc1ccc(-c2cnc3c(c2)C(=O)N([C@H](C)CO)C[C@H](C)[C@@H](CN(C)CC2CCCC2)O3)cc1 | 3 | 0 | 0
C[C@@H]1CN([C@@H](C)CO)C(=O)c2cccc(NC(=O)c3nc4ccccc4s3)c2O[C@H]1CN(C)Cc1ccc(C(F)(F)F)cc1 | 22* | 1 | -3
C[C@@H]1CN([C@@H](C)CO)S(=O)(=O)c2ccc(-c3cccc(C(=O)N(C)C)c3)cc2O[C@@H]1CN(C)Cc1ccc2c(c1)OCO2 | 1 | . | -6
O=C(C[C@H]1CC[C@@H](NC(=O)CN2CCOCC2)[C@H](CO)O1)NC1CCCCC1 | 3 | 0 | 6
CCCC#Cc1ccc2c(c1)O[C@H](CN(C)C(=O)c1ccccc1F)[C@H](C)CN([C@H](C)CO)S2(=O)=O | 18* | 0 | 2
Cc1ccc(C)c(NC(=S)NC(C)C(c2ccccc2)N2CCN(C)CC2)c1 (centres undefined) | -1 | 0 | 6
Cc1ccc(S(=O)(=O)N(C)C[C@@H]2Oc3ccc(NC(=O)NC(C)C)cc3CC(=O)N([C@@H](C)CO)C[C@@H]2C)cc1 | -1 | 0 | -4
CCCNC(=O)N1[C@@H]2Cn3c(cccc3=O)[C@H]1[C@@H](C(=O)N1CCC(Cc3ccccc3)CC1)[C@@H]2CO | 21* | 1 | 4
C[C@H](CO)N1C[C@H](C)[C@@H](CN(C)C(=O)Nc2ccc(F)cc2)OCCCC[C@H](C)Oc2ccc(NC(=O)NC3CCCCC3)cc2C1=O | 0 | 1 | ?
COCC1OS(=O)(=O)NC(CC(=O)SC(C)(C)C)C1C (centres undefined) | . | . | -12
SMILES | SIRT5 inh | E-selectin induc | DENV2 CPE rescue
COc1ccc(NC(=O)Nc2ccc3c(c2)C(=O)N([C@H](C)CO)C[C@H](C)[C@H](CN(C)C(=O)Nc2ccc(C(F)(F)F)cc2)OCCCC[C@H](C)O3)cc1 | 3 | 0 | 48*
CCCCSc1nc2c(cnn2-c2ccc(C)c(C)c2)c(=O)[nH]1 | 2 | 1 | 50*
CCCN1CCN(C(=O)c2ccc3nc(CC)c(CC)nc3c2)CC1 | 20* | 0 | -1
C[C@H](CO)N1C[C@H](C)[C@H](CN(C)S(=O)(=O)c2cccs2)Oc2ccc(NC(=O)Nc3ccc(F)cc3)cc2C1=O | 4 | . | 8
C[C@@H]1CN([C@@H](C)CO)C(=O)Cc2cc(NC(=O)Nc3ccc(C(F)(F)F)cc3)ccc2O[C@@H]1CN(C)C(=O)Nc1ccc2c(c1)OCO2 | . | 12 | -15
Cc1noc(C)c1NC(=O)N(C)C[C@H]1OCCCC[C@@H](C)Oc2ccc(NS(C)(=O)=O)cc2C(=O)N([C@H](C)CO)C[C@H]1C | . | 0 | 6
Cc1ccc(Cl)cc1-c1cc(C(=O)NCC2CCCCC2)[nH]n1 | -5 | . | 1
C[C@@H]1CCCCO[C@H](CN(C)S(=O)(=O)c2ccc(F)cc2)[C@H](C)CN([C@H](C)CO)C(=O)c2cc(NS(=O)(=O)c3ccc(F)cc3)ccc2O1 | . | 0 | -12
O=C(c1ccccc1)c1coc2ccc(O)c(Cl)c12 | 22* | . | .
CO[C@@H]1CN(C)C(=O)c2cc(NC(=O)NC(C)C)ccc2OC[C@H](C)N(Cc2ccccn2)C[C@@H]1C | -1 | 0 | 73*
COc1ccc(NC(=O)N(C)C[C@H]2Oc3c(NS(C)(=O)=O)cccc3C(=O)N([C@@H](C)CO)C[C@H]2C)cc1 | 33* | . | 1
C[C@@H](O)C#Cc1cnc2c(c1)C(=O)N([C@@H](C)CO)C[C@H](C)[C@H](CN(C)C(=O)Cc1ccccn1)O2 | -3 | 0 | 2
COc1ccccc1/C=C/C1=NC(=C\C=C/c2ccccc2)/C(=O)O1 | 21* | . | .
C[C@@H]1CCCCO[C@@H](CN(C)CC2CCCCC2)[C@@H](C)CN([C@@H](C)CO)C(=O)c2cc(NC(=O)Nc3ccccc3)ccc2O1 | 2 | 0 | -10
CN1C(=O)c2cc(NC(=O)c3ccc(F)cc3)ccc2OC[C@H]2O[C@@H](CC(=O)N3CCOCC3)CC[C@@H]21 | 7 | 0 | -4
C[C@H]1CN([C@@H](C)CO)C(=O)c2cc(N(C)C)ccc2O[C@@H]1CN(C)Cc1ccc(C(F)(F)F)cc1 | . | 0 | 6
COc1ccc(NC(=O)Nc2ccc3c(c2)C(=O)N([C@@H](C)CO)C[C@H](C)[C@@H](CN(C)C)O3)cc1 | -3 | 41* | 1
C[C@@H]1CN([C@@H](C)CO)S(=O)(=O)c2ccc(C3=CCCCC3)cc2O[C@H]1CN(C)C(=O)Cc1ccncc1 | 9 | 0 | 1
C[C@@H]1CCCCO[C@@H](CN(C)C(=O)Nc2cccc3ccccc23)[C@H](C)CN([C@@H](C)CO)C(=O)c2cc(NC(=O)c3ccccc3)ccc2O1 | 17* | . | -10
CO[C@@H]1CN(C)C(=O)c2ccc(NC(=O)C3CC3)cc2OC[C@@H](C)N(Cc2nccs2)C[C@H]1C | -4 | 0 | -3
COc1ccc(-c2c(-c3ccc(O)cc3O)n[nH]c2C(F)(F)F)cc1 | -1 | 0 | 10
O=S(=O)(c1ccc(=S)[nH]c1)N1CCCCC1 | -3 | . | 2
C[C@@H]1CN([C@@H](C)CO)C(=O)c2cccc(NC(=O)C3CC3)c2O[C@@H]1CN(C)CC1CC1 | -6 | -3 | -2
CC=Cc1ccc2n(c1=O)C[C@H]1[C@H](CO)[C@@H](C(=O)N(C)C)N(CCC)[C@@H]21 (mixture of isomers) | 3 | -1 | -1
C[C@H]1CCCCO[C@H](CN(C)C(=O)NC2CCCCC2)[C@@H](C)CN([C@@H](C)CO)C(=O)c2cc(NS(=O)(=O)c3ccc(Cl)cc3)ccc2O1 | 6 | . | 13

Screening data: PubChem, Broad Institute
